Experiments:
PBMC [1] = assay: Intracellular compound distribution in ratio in HIV-infected human PBMC at Cmax by LC-MS/MS analysis; assay type: ADME, cell-based
How it was run: (§1)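 Intracellular distribution ratio: PBMC concentration (LC-MS/MS) divided by plasma concentration (HPLC-fluorescence), computed per patient for AUCτ, Cmax and Cτ from day-10 fasted 0–24 h profiles after 800 mg once daily; reported as median (range).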

[2] = Terminal phase half life in HIV-infected human plasma at 800 mg qd for 10 days administered in fasted condition on day 10 by HPLC with fluorescence detector; assay type: ADME, cell-free; details: read-out: beta t1/2 (converted)
How it was run: (§2)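 Day-10 fasted serial sampling 0–24 h after oral 800 mg once daily. Plasma from two centrifugations (390 × g, 1,090 × g, 10 min), stored −80°C; liquid-liquid extraction with tert-butyl methyl ether; HPLC C18, phosphate buffer (25 mM, pH 3)-acetonitrile, fluorescence ex 299/em 396 nm, linear 10–5,000 ng/ml. Noncompartmental: AUCτ linear trapezoidal, Cmax/Cτ by inspection, λz from terminal log-linear regression.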

[3] = AUCt in HIV-infected human plasma at 800 mg qd for 10 days administered in fasted condition on day 10 by HPLC with fluorescence detector; assay type: ADME, cell-free; how it was run: as §2
Homo sapiens = assay: Toxicity in HIV-infected human at 800 mg qd for 10 days administered in fasted condition on day 10; assay type: organism-based; details: in vivo, 240 h
How it was run: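 Safety assessed on days 0 and 10 by clinical evaluation and laboratory tests (blood counts, chemistry) during 800 mg once-daily oral dosing added to ongoing antiretroviral therapy.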

PBMC [4] = assay: Intracellular compound distribution in ratio in HIV-infected human PBMC at AUCt by LC-MS/MS analysis; assay type: ADME, cell-based; how it was run: as §1
[5] = Drug concentration at the end of dosing interval in HIV-infected human plasma at 800 mg qd for 10 days administered in fasted condition on day 10 by HPLC with fluorescence detector; assay type: ADME, cell-free; details: read-out: Ctau; how it was run: as §2
[6] = Cmax in HIV-infected human plasma at 800 mg qd for 10 days administered in fasted condition on day 10 by HPLC with fluorescence detector; assay type: ADME, organism-based; design: dose 800 mg; how it was run: as §2
[7] = Drug concentration at the end of dosing interval in HIV-infected human PBMC at 800 mg qd for 10 days administered in fasted condition on day 10 by LC-MS/MS analysis; assay type: ADME, cell-based; details: read-out: Ctau
How it was run: (§3)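 EDTA blood kept 4°C, processed within 1 h; PBMCs isolated on Ficoll gradient, washed with 0.9% NaCl, pellet stored −80°C. LC-MS/MS, calibration 0.4–150 ng/ml lysate; cell number by DNA detection. Noncompartmental analysis; AUCτ linear trapezoidal; geometric mean (range).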

[8] = Cmax in HIV-infected human PBMC at 800 mg qd for 10 days administered in fasted condition on day 10 by LC-MS/MS analysis; assay type: ADME, organism-based; design: dose 800 mg; how it was run: as §3
[9] = AUCt in HIV-infected human PBMC at 800 mg qd for 10 days administered in fasted condition on day 10 by LC-MS/MS analysis; assay type: ADME, cell-based; how it was run: as §3
PBMC [10] = assay: Intracellular compound distribution in ratio in HIV-infected human PBMC at Ctau by LC-MS/MS analysis; assay type: ADME, cell-based; how it was run: as §1
[11] = Terminal phase half life in HIV-infected human PBMC at 800 mg qd for 10 days administered in fasted condition on day 10 by LC-MS/MS analysis; assay type: ADME, cell-based; details: read-out: beta t1/2 (converted); how it was run: as §3

Cc1nnc(C(=O)NC(C)(C)c2nc(C(=O)NCc3ccc(F)cc3)c(O)c(=O)n2C)o1 [RALTEGRAVIR]
Ratio (PBMC [1]): 0.08
half-life [2]: 16 h
AUC(0-t) at 240 h [3]: 12200 ng·h/mL
Activity (Homo sapiens): Non-toxic
Ratio (PBMC [4]): 0.07
concentration at 240 h [5]: 89 ng/mL
Cmax [6]: 2640 ng/mL
concentration at 240 h [7]: 7 ng/mL
Cmax [8]: 199 ng/mL
AUC(0-t) at 240 h [9]: 909 ng·h/mL
Ratio (PBMC [10]): 0.18
half-life [11]: 11.2 h
